Results on one molecule are retold here after ChEMBL document CHEMBL3351398, “Discovery of a Potent and Selective DGAT1 Inhibitor with a Piperidinyl-oxy-cyclohexanecarboxylic Acid Moiety” (ACS Med Chem Lett, 2014).

The target in data set [1] is T1, Diacylglycerol O-acyltransferase 1 (Homo sapiens, UniProt O75907).
T1 sequence (O75907 whole entry): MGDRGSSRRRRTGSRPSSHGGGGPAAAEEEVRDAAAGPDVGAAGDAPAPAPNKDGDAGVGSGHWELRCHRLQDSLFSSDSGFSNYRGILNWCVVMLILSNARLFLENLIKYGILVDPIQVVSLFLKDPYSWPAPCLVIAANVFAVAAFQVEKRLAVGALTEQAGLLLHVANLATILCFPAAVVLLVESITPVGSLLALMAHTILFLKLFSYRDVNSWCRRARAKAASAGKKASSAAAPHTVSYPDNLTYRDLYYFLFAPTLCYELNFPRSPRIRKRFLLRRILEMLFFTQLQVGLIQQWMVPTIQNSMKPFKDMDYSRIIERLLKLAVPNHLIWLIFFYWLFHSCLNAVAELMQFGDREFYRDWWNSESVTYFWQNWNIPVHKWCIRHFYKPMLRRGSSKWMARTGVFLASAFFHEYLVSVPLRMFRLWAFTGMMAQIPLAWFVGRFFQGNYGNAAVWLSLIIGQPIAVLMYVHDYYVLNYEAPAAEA
The data set is described as follows: Inhibition of human DGAT1.

The target of data set [2] is T2, Diacylglycerol O-acyltransferase 1 (Mus musculus, UniProt Q9Z2A7).
T2 sequence (Q9Z2A7 whole entry): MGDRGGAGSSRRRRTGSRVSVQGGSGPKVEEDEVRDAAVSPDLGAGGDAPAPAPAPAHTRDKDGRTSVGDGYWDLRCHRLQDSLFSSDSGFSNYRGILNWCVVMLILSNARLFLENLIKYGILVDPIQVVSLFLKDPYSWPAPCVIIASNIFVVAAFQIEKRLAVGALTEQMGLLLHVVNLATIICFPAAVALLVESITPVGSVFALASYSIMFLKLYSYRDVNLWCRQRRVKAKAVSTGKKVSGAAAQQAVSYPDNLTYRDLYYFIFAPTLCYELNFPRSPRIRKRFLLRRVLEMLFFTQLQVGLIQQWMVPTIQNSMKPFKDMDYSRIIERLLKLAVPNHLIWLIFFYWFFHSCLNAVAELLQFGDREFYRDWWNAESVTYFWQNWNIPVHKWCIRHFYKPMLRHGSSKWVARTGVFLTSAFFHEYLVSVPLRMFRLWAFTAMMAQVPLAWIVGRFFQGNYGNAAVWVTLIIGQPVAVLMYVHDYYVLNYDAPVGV
The data set is described as follows: Inhibition of mouse DGAT1.

Another data set deals with Mus musculus. The data set is described as follows: Inhibition of plasma triglyceride accumulation in mouse at 10 mg/kg, po dosed 2 hrs before lipid challenge and measured at 18 hrs by lipid tolerance test. Type of data set: functional. Put shortly:
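Mouse lipid tolerance test measuring plasma triglyceride excursion. Dosing was 10 mpk oral, with triglyceride reduction read at 18 h.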

The test system of the next data set is Rattus norvegicus. Put plainly: Inhibition of plasma triglyceride accumulation in Sprague-Dawley rat at 3 mg/kg, po dosed 2 hrs before lipid challenge and measured at 18 hrs by lipid tolerance test. It counts as functional. Put shortly: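 Rat lipid tolerance test at oral doses of 1 and 3 mpk. Reduction of lipid excursion was normalized to a reference DGAT1 inhibitor given at 10 mpk, set as 100%. Plasma drug levels were the parent and its cis isomer combined, measured 4 h after oral dosing.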

The test system of data set [3] is Salmonella typhimurium. The data set is described as follows: Induction of mutagenicity in Salmonella typhimurium TA1535 assessed as increase in number of revertants in presence of metabolic activation. Type of data set: toxicity, organism-based. To be noted: salmonella enterica subsp. enterica serovar typhimurium. An outline of the steps:
(§1)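 Microbial reverse-mutation (Ames) test in strains TA1535, TA98 and TA100, with and without metabolic activation. The concentration range was 30 to 5000 μg/plate. A positive call required a 2-fold or greater increase in revertants relative to the solvent control.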

Data set [4] concerns Salmonella typhimurium. Put plainly: Induction of mutagenicity in Salmonella typhimurium TA1535 assessed as increase in number of revertants in absence of metabolic activation. Type of data set: toxicity, organism-based. The note with it: salmonella enterica subsp. enterica serovar typhimurium. Put shortly:
as §1

Data set [5] relates to Salmonella typhimurium. Put plainly: Induction of mutagenicity in Salmonella typhimurium TA98 assessed as increase in number of revertants in presence of metabolic activation. The note with it: salmonella enterica subsp. enterica serovar typhimurium. Type of data set: toxicity, organism-based. An outline of the steps:
as §1

In data set [6] the test system is Salmonella typhimurium. The data set is described as follows: Induction of mutagenicity in Salmonella typhimurium TA98 assessed as increase in number of revertants in absence of metabolic activation. It counts as toxicity, organism-based. To be noted: salmonella enterica subsp. enterica serovar typhimurium. An outline of the steps: as §1
The nature of data set [7]: Clearance in Beagle dog at 1 mg/kg, iv or 4 mg/kg, po. It counts as ADME, organism-based, Canis lupus familiaris. To be noted: in vivo. An outline of the steps: (§2)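 Single-dose pharmacokinetics. Beagle dogs were dosed at 1 mg/kg iv as a solution in 30% captisol (pH 8) and at 4 mg/kg po in 0.5 methylcellulose.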
A short description of data set [8]: Volume of distribution at steady state in Beagle dog at 1 mg/kg, iv or 4 mg/kg, po. It counts as ADME, organism-based, Canis lupus familiaris. The note with it: in vivo, read-out: Vdss. Put shortly:
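Beagle dogs were dosed 1 mg/kg iv as a solution in 30% captisol (pH 8) and 4 mg/kg po in methylcellulose. Pharmacokinetic parameters were derived from these dosings.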

The test system of the next data set is Canis familiaris. The data set is described as follows: AUC in Beagle dog assessed as cis-4-((1-(5-(5-(trifluoromethyl)-1H-benzo[d]imidazol-2-yl)pyridin-2-yl)piperidin-4-yl)oxy)cyclohexanecarboxylic acid at 4 mg/kg, po. Type of data set: ADME, organism-based, Canis lupus familiaris, Plasma. The arrangement: dose 4 mg/kg, route oral. The note with it: in vivo. An outline of the steps:
as §2

The nature of data set [9]: Drug level in small intestine of C57BL/6 mouse at 10 mg/kg, po after 3 hrs. It counts as ADME, organism-based. The arrangement: dose 10 mg/kg, route oral. To be noted: read-out: Drug uptake. Put shortly:
(§3)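 Tissue distribution in C57BL/6 mice. A single oral dose of 10 mg/kg was given as a solution in EtOH/PEG400/water (10:50:40). Parent and its cis isomer were both measured, in μM, in plasma, liver, small intestine, adipose fat and skin at 3 h and 24 h.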

The nature of data set [10]: Drug level in plasma of C57BL/6 mouse at 10 mg/kg, po after 24 hrs. It counts as ADME, organism-based. Details: dose 10 mg/kg, route oral. An outline of the steps:
as §3

Data set [11] can be described thus: Drug level in liver of C57BL/6 mouse at 10 mg/kg, po after 24 hrs. Type of data set: ADME, organism-based. Details: dose 10 mg/kg, route oral. To be noted: read-out: Drug uptake. Put shortly: as §3
In a further data set the test system is Liver. Put plainly: Drug level in liver of C57BL/6 mouse assessed as cis-4-((1-(5-(5-(trifluoromethyl)-1H-benzo[d]imidazol-2-yl)pyridin-2-yl)piperidin-4-yl)oxy)cyclohexanecarboxylic acid level at 10 mg/kg, po after 24 hrs. Type of data set: ADME, organism-based. Details: dose 10 mg/kg, route oral. To be noted: in vivo, read-out: Drug uptake. Put shortly:
as §3

Data set [12] deals with Zone of skin. The data set is described as follows: Drug level in skin of C57BL/6 mouse assessed as cis-4-((1-(5-(5-(trifluoromethyl)-1H-benzo[d]imidazol-2-yl)pyridin-2-yl)piperidin-4-yl)oxy)cyclohexanecarboxylic acid level at 10 mg/kg, po after 24 hrs. It counts as ADME, organism-based. Details: dose 10 mg/kg, route oral. To be noted: in vivo, read-out: Drug uptake. An outline of the steps: as §3

For a further data set, the system named is Plasma. Put plainly: Drug level in plasma of C57BL/6 mouse assessed as cis-4-((1-(5-(5-(trifluoromethyl)-1H-benzo[d]imidazol-2-yl)pyridin-2-yl)piperidin-4-yl)oxy)cyclohexanecarboxylic acid level at 10 mg/kg, po after 3 hrs. It counts as ADME, organism-based. Details: dose 10 mg/kg, route oral. To be noted: in vivo. Put shortly: as §3
The subject of a further data set is Intestine. The data set is described as follows: Drug level in small intestine of C57BL/6 mouse assessed as cis-4-((1-(5-(5-(trifluoromethyl)-1H-benzo[d]imidazol-2-yl)pyridin-2-yl)piperidin-4-yl)oxy)cyclohexanecarboxylic acid level at 10 mg/kg, po after 3 hrs. It counts as ADME, organism-based. The arrangement: dose 10 mg/kg, route oral. The note with it: in vivo, read-out: Drug uptake. An outline of the steps:
as §3

A short description of data set [13]: Drug level in adipose fat of C57BL/6 mouse assessed as cis-4-((1-(5-(5-(trifluoromethyl)-1H-benzo[d]imidazol-2-yl)pyridin-2-yl)piperidin-4-yl)oxy)cyclohexanecarboxylic acid level at 10 mg/kg, po after 3 hrs. It counts as ADME, organism-based, Adipose tissue. The arrangement: dose 10 mg/kg, route oral. To be noted: in vivo, read-out: Drug uptake. An outline of the steps: as §3

Data set [14] concerns Zone of skin. The data set is described as follows: Drug level in skin of C57BL/6 mouse assessed as cis-4-((1-(5-(5-(trifluoromethyl)-1H-benzo[d]imidazol-2-yl)pyridin-2-yl)piperidin-4-yl)oxy)cyclohexanecarboxylic acid level at 10 mg/kg, po after 3 hrs. Type of data set: ADME, organism-based. Details: dose 10 mg/kg, route oral. The note with it: in vivo, read-out: Drug uptake. Put shortly: as §3

pIC50: −log10 of the molar value.

Regarding `O=C(O)[C@H]1CC[C@H](OC2CCN(c3ccc(-c4nc5cc(C(F)(F)F)ccc5[nH]4)cn3)CC2)CC1`, the pIC50 in data set [1] is 8.41; in data set [2] it was 7.64. 10 mg/kg produced 89% inhibition in vivo with Mus musculus. The molecule also registered an inhibition in vivo at 3 mg/kg in the data set on Rattus norvegicus of 80%. Moreover, the Activity entry in the data set with Salmonella typhimurium [3], in the data set with Salmonella typhimurium [4], with Salmonella typhimurium [5] and in the data set with Salmonella typhimurium [6] was “Non-toxic” each time. Moreover, the clearance in data set [7] is 88.9 mL/min/kg. Further, the Vd in data set [8] was determined as 4.54 L/kg. Further, the AUC in the data set on Canis familiaris stood at 0.11 µM·h. For the same molecule, the concentration at 3 h in data set [9] was found to be 36600 nM. Also, the concentration at 24 h in [10] is below 10 nM; in data set [11], 4020 nM. Besides, the concentration is 672 nM in the data set with Liver; 18 nM in the data set with Zone of skin [12]; 54 nM with Plasma; 5030 nM in the data set on Intestine; 21 nM in data set [13]; 46 nM with Zone of skin [14].

The pIC50 is the negative decadic logarithm of the IC50, by convention in mol/L. A lower pIC50 goes with a large IC50. What is called inhibition in vivo is the percentage by which the read-out fell short of the control. The low end stands for a response near the control, the high end for a response far below the control. The AUC is the area under the concentration-time curve, a measure of exposure.
